Source: ChEMBL document CHEMBL1828566, “Synthesis of 4β-triazole-podophyllotoxin derivatives by azide-alkyne cycloaddition and biological evaluation as potential antitumor agents” (Eur J Med Chem, 2011)
pIC50: −log10 of the molar value. Structures can show the parent of a compound that is named as a salt.

Assays:
K562 [1] = experiment: Cytotoxicity against human K562 cells after 2 days by MTT assay; assay type: functional, cell-based; settings: K562, 48 h
Outline: (§1)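 Exponentially growing cells were seeded in 96-well plates, precultured 1 day, exposed to test compounds over a range of concentrations, then incubated 2 more days.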

[2] = Cytotoxicity against human K562/A02 cells after 2 days by MTT assay; assay type: functional, cell-based; settings: K562/A02, 48 h; outline: as §1
HeLa [3] = experiment: Cytotoxicity against human HeLa cells after 2 days by MTT assay; assay type: functional, cell-based; settings: 48 h; outline: as §1
[4] = Selectivity index, ratio of IC50 for VP-16 to compound for human K562/A02 cells after 2 days by MTT assay; assay type: functional
HeLa [5] = experiment: Selectivity index, ratio of IC50 for VP-16 to compound for human HeLa cells after 2 days by MTT assay; assay type: functional
K562 [6] = experiment: Selectivity index, ratio of IC50 for VP-16 to compound for human K562 cells after 2 days by MTT assay; assay type: functional

SMILES | pIC50 (K562 [1]) | pIC50 [2] | pIC50 (HeLa [3]) | Ratio IC50 [4] | Ratio IC50 (HeLa [5]) | Ratio IC50 (K562 [6])
COC(=O)c1cn([C@@H]2c3cc4c(cc3[C@@H](c3cc(OC)c(OC)c(OC)c3)[C@H]3C(=O)OC[C@@H]32)OCO4)nn1 | 5.38 | 5.68 | 5.95 | – | – | –
COc1cc([C@@H]2c3cc4c(cc3[C@@H](n3cc(C(=O)O)nn3)[C@H]3COC(=O)[C@H]23)OCO4)cc(OC)c1OC | 5.27 | 5.05 | < 5.00 | – | – | –
COc1cc([C@@H]2c3cc4c(cc3[C@@H](n3cc(CCC(=O)O)nn3)[C@H]3COC(=O)[C@H]23)OCO4)cc(OC)c1OC | < 5.00 | < 5.00 | < 5.00 | – | – | –
COc1cc([C@@H]2c3cc4c(cc3[C@@H](n3cc(-c5cccnc5)nn3)[C@H]3COC(=O)[C@H]23)OCO4)cc(OC)c1OC | < 5.00 | < 5.00 | 4.45 | – | – | –
COc1cc([C@@H]2c3cc4c(cc3[C@@H](n3cc(CNc5ccc(C)cc5)nn3)[C@H]3COC(=O)[C@H]23)OCO4)cc(OC)c1OC | 6.33 | 6.28 | 6.07 | – | – | –
COc1cc([C@@H]2c3cc4c(cc3[C@@H](n3cc(C(=O)Nc5ccccc5Cl)nn3)[C@H]3COC(=O)[C@H]23)OCO4)cc(OC)c1OC | 7.28 | 7.23 | 7.09 | >40 | >40 | >40
COc1cc([C@@H]2c3cc4c(cc3[C@@H](n3cc(CN(C)C)nn3)[C@H]3COC(=O)[C@H]23)OCO4)cc(OC)c1OC | < 5.00 | < 5.00 | < 5.00 | – | – | –
CCN(CC)C(=O)c1cn([C@@H]2c3cc4c(cc3[C@@H](c3cc(OC)c(OC)c(OC)c3)[C@H]3C(=O)OC[C@@H]32)OCO4)nn1 | < 5.00 | < 5.00 | < 5.00 | – | – | –
COC(=O)c1cnnn1[C@@H]1c2cc3c(cc2[C@@H](c2cc(OC)c(OC)c(OC)c2)[C@H]2C(=O)OC[C@@H]21)OCO3 | 6.40 | 6.22 | 6.38 | – | – | –
COc1cc([C@@H]2c3cc4c(cc3[C@@H](n3nncc3-c3cccnc3)[C@H]3COC(=O)[C@H]23)OCO4)cc(OC)c1OC | 6.41 | 5.91 | 5.84 | – | – | –
COc1cc([C@@H]2c3cc4c(cc3[C@@H](n3cc(C(=O)Nc5ccc(C)cc5)nn3)[C@H]3COC(=O)[C@H]23)OCO4)cc(OC)c1OC | < 4.00 | < 4.00 | < 4.00 | – | – | –
COc1cc([C@@H]2c3cc4c(cc3[C@@H](n3nncc3C(=O)Nc3ccc(C)cc3)[C@H]3COC(=O)[C@H]23)OCO4)cc(OC)c1OC | 5.29 | 4.70 | < 5.00 | – | – | –
CCOC(=O)c1cn([C@@H]2c3cc4c(cc3[C@@H](c3cc(OC)c(OC)c(OC)c3)[C@H]3C(=O)OC[C@@H]32)OCO4)nn1 | 5.37 | 5.66 | 5.45 | – | – | –
CCOC(=O)c1cnnn1[C@@H]1c2cc3c(cc2[C@@H](c2cc(OC)c(OC)c(OC)c2)[C@H]2C(=O)OC[C@@H]21)OCO3 | 6.07 | 6.16 | 6.04 | – | – | –
COc1cc([C@@H]2c3cc4c(cc3[C@@H](n3cc(CNc5ccccc5)nn3)[C@H]3COC(=O)[C@H]23)OCO4)cc(OC)c1OC | 5.24 | 5.22 | 5.63 | – | – | –
COc1cccc2c1C(=O)c1c(O)c3c(c(O)c1C2=O)C[C@@](O)(C(=O)CO)C[C@@H]3O[C@H]1C[C@H](N)[C@H](O)[C@H](C)O1 [DOXORUBICIN HYDROCHLORIDE] | 6.44 | 4.72 | 6.37 | – | – | –
COc1cc([C@@H]2c3cc4c(cc3[C@@H](O[C@@H]3O[C@@H]5CO[C@@H](C)O[C@H]5[C@H](O)[C@H]3O)[C@H]3COC(=O)[C@H]23)OCO4)cc(OC)c1O [ETOPOSIDE] | 5.68 | 3.82 | 5.20 | – | – | –
COc1cc([C@@H]2c3cc4c(cc3[C@H](O)[C@H]3COC(=O)[C@H]23)OCO4)cc(OC)c1OC [PODOFILOX] | 7.52 | 6.77 | 7.00 | – | – | –
